The values below come from ChEMBL document CHEMBL3627671, “Novel derivatives of nitro-substituted salicylic acids: Synthesis, antimicrobial activity and cytotoxicity” (Bioorg Med Chem, 2015).

In brackets after ≈: the same amount, converted by molar mass.

The test system of test [1] is Mycobacterium kansasii. The experiment in a line: Antimycobacterial activity against Mycobacterium kansasii 6509/96 after 7 days. Format: functional. The following applies: 6509/96, 168 h. In short, it runs like this: (§1)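 Šula's semisynthetic medium micromethod at 37 °C, read after 7, 14 and 21 days. The 1.0 McFarland suspension was diluted 10^-4. MIC determined. 6509/96 is a clinical isolate.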

For test [2], the system named is Mycobacterium kansasii. Nature of the test: Antimycobacterial activity against Mycobacterium kansasii 235/80 after 14 days. Format: functional. The following applies: 235/80, 336 h. In short, it runs like this:
as §1

Test [3] concerns Mycobacterium tuberculosis. The experiment in a line: Antimycobacterial activity against Mycobacterium tuberculosis H37Rv 331/88 after 21 days. The class given is functional. The following applies: H37Rv 331/88, 504 h.
The subject of test [4] is Mycobacterium avium. Nature of the test: Antimycobacterial activity against Mycobacterium avium 330/80 after 21 days. Format: functional. The following applies: 330/80, 504 h.
The subject of test [5] is Mycobacterium kansasii. Nature of the test: Antimycobacterial activity against Mycobacterium kansasii 235/80 after 7 days. The class given is functional. The following applies: 235/80, 168 h. In short, it runs like this:
as §1

The subject of test [6] is Mycobacterium kansasii. The experiment in a line: Antimycobacterial activity against Mycobacterium kansasii 235/80 after 21 days. The following applies: 235/80, 504 h. The class given is functional. In short, it runs like this:
as §1

Test [7] deals with Mycobacterium kansasii. Nature of the test: Antimycobacterial activity against Mycobacterium kansasii 6509/96 after 21 days. Format: functional. The following applies: 6509/96, 504 h. In short, it runs like this:
as §1

The test system of test [8] is Mycobacterium tuberculosis. The experiment in a line: Antimycobacterial activity against Mycobacterium tuberculosis H37Rv 331/88 after 14 days. Format: functional. To be noted: H37Rv 331/88, 336 h.
The test system of test [9] is Mycobacterium kansasii. The experiment in a line: Antimycobacterial activity against Mycobacterium kansasii 6509/96 after 14 days. The following applies: 6509/96, 336 h. The class given is functional. In short, it runs like this:
as §1

Test [10] deals with Mycobacterium avium. Nature of the test: Antimycobacterial activity against Mycobacterium avium 330/80 after 14 days. The following applies: 330/80, 336 h. The class given is functional.
The subject of the next test is HepG2. Nature of the test: Cytotoxicity against human HepG2 cells after 24 hrs […]. Format: cell-based. To be noted: HepG2, 24 h.
The nature of test [11]: Selectivity index, ratio of CI50 for human HepG2 cells to MIC100 for Mycobacterium tuberculosis H37Rv 331/88.

As usually defined, the MIC is the lowest concentration that inhibits growth of the organism. Read a low MIC as inhibition by little substance. As a reminder, the IC50 is the concentration needed to halve the response being measured. Read a high IC50 as a need for much substance. On to `O=C(Nc1ccc(Cl)c(Cl)c1)c1cccc([N+](=O)[O-])c1O`, for which the MIC was found to be 62.5 µM (≈ 20.4 µg/mL) in the test with Mycobacterium kansasii [1]; 62.5 µM (≈ 20.4 µg/mL) against Mycobacterium kansasii [2]; 32 µM (≈ 10.5 µg/mL) in [3]; 250 µM (≈ 81.8 µg/mL) against Mycobacterium avium [4]; 32 µM (≈ 10.5 µg/mL) in the test on Mycobacterium kansasii [5]; 62.5 µM (≈ 20.4 µg/mL) against Mycobacterium kansasii [6]. Further, the MIC turned out to be 62.5 µM (≈ 20.4 µg/mL) with Mycobacterium kansasii [7], 16 µM (≈ 5.23 µg/mL) in test [8], 62.5 µM (≈ 20.4 µg/mL) with Mycobacterium kansasii [9] and 250 µM (≈ 81.8 µg/mL) against Mycobacterium avium [10]. The same compound returned a half-inhibitory concentration (IC50) with HepG2 of 5.9 µM. In addition, the “Selectivity Index” value in test [11] turned out to be 0.184.

For `O=C(Nc1cccc(C(F)(F)F)c1)c1cccc([N+](=O)[O-])c1O`, the MIC in the test with Mycobacterium kansasii [1] worked out at 125 µM (≈ 40.8 µg/mL); in the test on Mycobacterium kansasii [2] it was 62.5 µM (≈ 20.4 µg/mL); in [3], 32 µM (≈ 10.4 µg/mL); against Mycobacterium avium [4] it was 500 µM (≈ 163 µg/mL); against Mycobacterium kansasii [5] it was 32 µM (≈ 10.4 µg/mL); with Mycobacterium kansasii [6] it was 62.5 µM (≈ 20.4 µg/mL). Besides, the MIC in the test on Mycobacterium kansasii [7] was 250 µM (≈ 81.6 µg/mL); in test [8], 32 µM (≈ 10.4 µg/mL); with Mycobacterium kansasii [9] it was 250 µM (≈ 81.6 µg/mL); against Mycobacterium avium [10] it was 500 µM (≈ 163 µg/mL). This compound also registered an IC50 in the test with HepG2 of 8.9 µM. For the same compound, the “Selectivity Index” value in [11] is listed as 0.278.
